From ChEMBL document CHEMBL1629431, “Synthesis and antitumor activity of some 2, 3-disubstituted quinazolin-4(3H)-ones and 4, 6- disubstituted- 1, 2, 3, 4-tetrahydroquinazolin-2H-ones” (2010)

Legend:
Format in all cases: functional
MCF7 = experiment: Growth inhibition of human MCF7 cells at 10 uM after 48 hrs by coulter counter method; conditions: MCF7, 48 h, read-out: GI
How it was run: (§1)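 Single high-dose NCI 60-cell-line panel screen across nine tumor subpanels. Test solutions (0.2 mL) were added in duplicate to wells holding 1.8 mL of culture at 6 × 10⁴ cells/mL. Controls got PBS and DMSO at identical dilutions. Incubation was 48 h at 37 °C in humidified 5% CO₂. Cells were diluted 10-fold in saline, Coulter-counted and dilution-corrected. Results were expressed as percent growth inhibition versus control.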

MDA-MB-468 = experiment: Growth inhibition of human MDA-MB-468 cells at 10 uM after 48 hrs by coulter counter method; conditions: MDA-MB-468, 48 h, read-out: GI; how it was run: as §1
OVCAR-4 = experiment: Growth inhibition of human OVCAR4 cells at 10 uM after 48 hrs by coulter counter method; conditions: OVCAR-4, 48 h, read-out: GI; how it was run: as §1
MDA-MB-231 = experiment: Growth inhibition of human MDA-MB-231 cells at 10 uM after 48 hrs by coulter counter method; conditions: MDA-MB-231, 48 h, read-out: GI; how it was run: as §1
U-251 = experiment: Growth inhibition of human U251 cells at 10 uM after 48 hrs by coulter counter method; conditions: U-251, 48 h, read-out: GI; how it was run: as §1
SK-MEL-28 = experiment: Growth inhibition of human SK-MEL-28 cells at 10 uM after 48 hrs by coulter counter method; conditions: SK-MEL-28, 48 h, read-out: GI; how it was run: as §1
NCI-H23 = experiment: Growth inhibition of human NCI-H23 cells at 10 uM after 48 hrs by coulter counter method; conditions: NCI-H23, 48 h, read-out: GI; how it was run: as §1
SNB-75 = experiment: Growth inhibition of human SNB75 cells at 10 uM after 48 hrs by coulter counter method; conditions: SNB-75, 48 h, read-out: GI; how it was run: as §1
CAKI-1 = experiment: Growth inhibition of human Caki1 cells at 10 uM after 48 hrs by coulter counter method; conditions: CAKI-1, 48 h, read-out: GI; how it was run: as §1
KM12 = experiment: Growth inhibition of human KM12 cells at 10 uM after 48 hrs by coulter counter method; conditions: KM12, 48 h, read-out: GI; how it was run: as §1
SF-539 = experiment: Growth inhibition of human SF539 cells at 10 uM after 48 hrs by coulter counter method; conditions: SF-539, 48 h, read-out: GI; how it was run: as §1
T47D = experiment: Growth inhibition of human T47D cells at 10 uM after 48 hrs by coulter counter method; conditions: read-out: GI; how it was run: as §1
UO-31 = experiment: Growth inhibition of human UO31 cells at 10 uM after 48 hrs by coulter counter method; conditions: UO-31, 48 h, read-out: GI; how it was run: as §1
M14 = experiment: Growth inhibition of human M14 cells at 10 uM after 48 hrs by coulter counter method; conditions: M14, 48 h, read-out: GI; how it was run: as §1
PC-3 = experiment: Growth inhibition of human PC3 cells at 10 uM after 48 hrs by coulter counter method; conditions: PC-3, 48 h, read-out: GI; how it was run: as §1
BT-549 = experiment: Growth inhibition of human BT549 cells at 10 uM after 48 hrs by coulter counter method; conditions: BT-549, 48 h, read-out: GI; how it was run: as §1
HL-60(TB) = experiment: Growth inhibition of human HL-60(TB) cells at 10 uM after 48 hrs by coulter counter method; conditions: HL-60, 48 h, read-out: GI
How it was run: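 Part of the NCI 60-cell-line single-high-dose panel. Cells were seeded at 6 × 10⁴ cells/mL with test solution in duplicate wells, alongside PBS/DMSO controls at identical dilutions. Plates were held 48 h at 37 °C in a humidified 5% CO₂ incubator. Cells were then diluted 10-fold in saline and counted by Coulter counter, with counts corrected for dilution. Results are percent growth of treated cells, reported as GI %.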

HCT-116 = experiment: Growth inhibition of human HCT116 cells at 10 uM after 48 hrs by coulter counter method; conditions: HCT-116, 48 h, read-out: GI; how it was run: as §1
NCI-H522 = experiment: Growth inhibition of human NCI-H522 cells at 10 uM after 48 hrs by coulter counter method; conditions: NCI-H522, 48 h, read-out: GI; how it was run: as §1
NCI-H226 = experiment: Growth inhibition of human NCI-H226 cells at 10 uM after 48 hrs by coulter counter method; conditions: NCI-H226, 48 h, read-out: GI; how it was run: as §1
CCRF-CEM = experiment: Growth inhibition of human CCRF-CEM cells at 10 uM after 48 hrs by coulter counter method; conditions: read-out: GI; how it was run: as §1
786-0 = experiment: Growth inhibition of human 786-0 cells at 10 uM after 48 hrs by coulter counter method; conditions: 786-0, 48 h, read-out: GI; how it was run: as §1
UACC-62 = experiment: Growth inhibition of human UACC62 cells at 10 uM after 48 hrs by coulter counter method; conditions: UACC-62, 48 h, read-out: GI; how it was run: as §1
SN12C = experiment: Growth inhibition of human SN12C cells at 10 uM after 48 hrs by coulter counter method; conditions: read-out: GI; how it was run: as §1
HT-29 = experiment: Growth inhibition of human HT-29 cells at 10 uM after 48 hrs by coulter counter method; conditions: HT-29, 48 h, read-out: GI; how it was run: as §1
[1] = Growth inhibition of human Hs 578T cells at 10 uM after 48 hrs by coulter counter method; conditions: read-out: GI; how it was run: as §1
OVCAR-8 = experiment: Growth inhibition of human OVCAR8 cells at 10 uM after 48 hrs by coulter counter method; conditions: OVCAR-8, 48 h, read-out: GI; how it was run: as §1
HOP-92 = experiment: Growth inhibition of human HOP92 cells at 10 uM after 48 hrs by coulter counter method; conditions: HOP-92, 48 h, read-out: GI; how it was run: as §1
MOLT-4 = experiment: Growth inhibition of human MOLT4 cells at 10 uM after 48 hrs by coulter counter method; conditions: MOLT-4, 48 h, read-out: GI; how it was run: as §1
K562 = experiment: Growth inhibition of human K562 cells at 10 uM after 48 hrs by coulter counter method; conditions: K562, 48 h, read-out: GI; how it was run: as §1
SF-268 = experiment: Growth inhibition of human SF268 cells at 10 uM after 48 hrs by coulter counter method; conditions: SF-268, 48 h, read-out: GI; how it was run: as §1
A549 = experiment: Growth inhibition of human A549 cells at 10 uM after 48 hrs by coulter counter method; conditions: A549, 48 h, read-out: GI; how it was run: as §1
SK-OV-3 = experiment: Growth inhibition of human SKOV3 cells at 10 uM after 48 hrs by coulter counter method; conditions: SK-OV-3, 48 h, read-out: GI; how it was run: as §1
SK-MEL-2 = experiment: Growth inhibition of human SK-MEL-2 cells at 10 uM after 48 hrs by coulter counter method; conditions: SK-MEL-2, 48 h, read-out: GI; how it was run: as §1
COLO 205 = experiment: Growth inhibition of human COLO205 cells at 10 uM after 48 hrs by coulter counter method; conditions: COLO 205, 48 h, read-out: GI; how it was run: as §1
IGROV-1 = experiment: Growth inhibition of human IGROV1 cells at 10 uM after 48 hrs by coulter counter method; conditions: IGROV-1, 48 h, read-out: GI; how it was run: as §1

Compound	inhibition of growth at 10 µM (MCF7)	inhibition of growth at 10 µM (MDA-MB-468)	inhibition of growth at 10 µM (OVCAR-4)	inhibition of growth at 10 µM (MDA-MB-231)	inhibition of growth at 10 µM (U-251)	inhibition of growth at 10 µM (SK-MEL-28)	inhibition of growth at 10 µM (NCI-H23)	inhibition of growth at 10 µM (SNB-75)	inhibition of growth at 10 µM (CAKI-1)	inhibition of growth at 10 µM (KM12)	inhibition of growth at 10 µM (SF-539)	inhibition of growth at 10 µM (T47D)	inhibition of growth at 10 µM (UO-31)	inhibition of growth at 10 µM (M14)	inhibition of growth at 10 µM (PC-3)	inhibition of growth at 10 µM (BT-549)	inhibition of growth at 10 µM (HL-60(TB))	inhibition of growth at 10 µM (HCT-116)	inhibition of growth at 10 µM (NCI-H522)	inhibition of growth at 10 µM (NCI-H226)	other results
O=c1c2ccccc2nc(-n2ccnc2)n1-c1ccccc1	30%	30%	30%	30%	30%	30%	30%	30%	30%	30%	30%	30%	30%	30%	30%	30%	30%	30%	30%	30%	inhibition of growth at 10 µM (CCRF-CEM): 30%; inhibition of growth at 10 µM (786-0): 30%; inhibition of growth at 10 µM (UACC-62): 30%; inhibition of growth at 10 µM (SN12C): 30%; inhibition of growth at 10 µM (HT-29): 30%; inhibition of growth at 10 µM [1]: 30%; inhibition of growth at 10 µM (OVCAR-8): 30%; inhibition of growth at 10 µM (HOP-92): 76.6%; inhibition of growth at 10 µM (MOLT-4): 30%; inhibition of growth at 10 µM (K562): 30%; inhibition of growth at 10 µM (SF-268): 30%; inhibition of growth at 10 µM (A549): 30%; inhibition of growth at 10 µM (SK-OV-3): 30%; inhibition of growth at 10 µM (SK-MEL-2): 30%
O=c1c2ccccc2nc(-n2ccnc2)n1-c1ccc(Cl)cc1	30%	30%	30%	30%	30%	30%	30%	30%	30%	30%	30%	39%	30%	30%	40.3%	30%	30%	30%	30%	30%	inhibition of growth at 10 µM (COLO 205): 30%; inhibition of growth at 10 µM (786-0): 30%; inhibition of growth at 10 µM (UACC-62): 30%; inhibition of growth at 10 µM (SN12C): 30%; inhibition of growth at 10 µM (IGROV-1): 30%; inhibition of growth at 10 µM (HT-29): 30%; inhibition of growth at 10 µM [1]: 30%; inhibition of growth at 10 µM (OVCAR-8): 30%; inhibition of growth at 10 µM (HOP-92): 30%; inhibition of growth at 10 µM (MOLT-4): 47.7%; inhibition of growth at 10 µM (K562): 37.1%; inhibition of growth at 10 µM (SF-268): 30%; inhibition of growth at 10 µM (A549): 30%; inhibition of growth at 10 µM (SK-OV-3): 30%; inhibition of growth at 10 µM (SK-MEL-2): 30%
COc1ccc(-n2c(-n3ccnc3)nc3ccccc3c2=O)cc1	30%	30%	30%	30%	30%	30%	30%	30%	30%	30%	30%	30%	30%	30%	30%	30%	30%	30%	30%	30%	inhibition of growth at 10 µM (COLO 205): 30%; inhibition of growth at 10 µM (CCRF-CEM): 30%; inhibition of growth at 10 µM (786-0): 30%; inhibition of growth at 10 µM (UACC-62): 30%; inhibition of growth at 10 µM (SN12C): 30%; inhibition of growth at 10 µM (IGROV-1): 30%; inhibition of growth at 10 µM (HT-29): 30%; inhibition of growth at 10 µM [1]: 30%; inhibition of growth at 10 µM (OVCAR-8): 30%; inhibition of growth at 10 µM (K562): 30.8%; inhibition of growth at 10 µM (SF-268): 30%; inhibition of growth at 10 µM (A549): 30%; inhibition of growth at 10 µM (SK-OV-3): 30%; inhibition of growth at 10 µM (SK-MEL-2): 30%
